Results on five compounds are retold here after ChEMBL document CHEMBL1770143, “Biological evaluation of 3'-O-alkylated analogs of salacinol, the role of hydrophobic alkyl group at 3' position in the side chain on the α-glucosidase inhibitory activity” (Bioorg Med Chem Lett, 2011).

The target in test [1] is T1, Sucrase-isomaltase, intestinal (Rattus norvegicus, UniProt P23739). Description: Inhibition of rat small intestinal sucrase after 30 mins by glucose-oxidase method. In outline: (§1)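 Enzyme source was rat small-intestinal brush border membrane vesicles suspended in 0.1 M maleate buffer, pH 6.0. Substrate solutions, prior to mixing, were maltose 74 mM (maltase), sucrose 74 mM (sucrase) and isomaltose 7.4 mM (isomaltase). Substrate, inhibitor and enzyme were incubated at 37 °C for 30 min, then stopped by 2 min boiling. Released glucose was measured by glucose oxidase. Final DMSO was 2.5%.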

Test [2] has as its target T1, Sucrase-isomaltase, intestinal. In words: Inhibition of rat small intestinal isomaltase after 30 mins by glucose-oxidase method. In outline:
as §1

Test [3] shares this target. In words: Competitive inhibition of rat intestinal isomaltase.
Test [4] shares this target. In words: Competitive inhibition of rat intestinal sucrase.

Structures are written as SMILES.

T1 sequence (P23739 1-1013 limits assumed): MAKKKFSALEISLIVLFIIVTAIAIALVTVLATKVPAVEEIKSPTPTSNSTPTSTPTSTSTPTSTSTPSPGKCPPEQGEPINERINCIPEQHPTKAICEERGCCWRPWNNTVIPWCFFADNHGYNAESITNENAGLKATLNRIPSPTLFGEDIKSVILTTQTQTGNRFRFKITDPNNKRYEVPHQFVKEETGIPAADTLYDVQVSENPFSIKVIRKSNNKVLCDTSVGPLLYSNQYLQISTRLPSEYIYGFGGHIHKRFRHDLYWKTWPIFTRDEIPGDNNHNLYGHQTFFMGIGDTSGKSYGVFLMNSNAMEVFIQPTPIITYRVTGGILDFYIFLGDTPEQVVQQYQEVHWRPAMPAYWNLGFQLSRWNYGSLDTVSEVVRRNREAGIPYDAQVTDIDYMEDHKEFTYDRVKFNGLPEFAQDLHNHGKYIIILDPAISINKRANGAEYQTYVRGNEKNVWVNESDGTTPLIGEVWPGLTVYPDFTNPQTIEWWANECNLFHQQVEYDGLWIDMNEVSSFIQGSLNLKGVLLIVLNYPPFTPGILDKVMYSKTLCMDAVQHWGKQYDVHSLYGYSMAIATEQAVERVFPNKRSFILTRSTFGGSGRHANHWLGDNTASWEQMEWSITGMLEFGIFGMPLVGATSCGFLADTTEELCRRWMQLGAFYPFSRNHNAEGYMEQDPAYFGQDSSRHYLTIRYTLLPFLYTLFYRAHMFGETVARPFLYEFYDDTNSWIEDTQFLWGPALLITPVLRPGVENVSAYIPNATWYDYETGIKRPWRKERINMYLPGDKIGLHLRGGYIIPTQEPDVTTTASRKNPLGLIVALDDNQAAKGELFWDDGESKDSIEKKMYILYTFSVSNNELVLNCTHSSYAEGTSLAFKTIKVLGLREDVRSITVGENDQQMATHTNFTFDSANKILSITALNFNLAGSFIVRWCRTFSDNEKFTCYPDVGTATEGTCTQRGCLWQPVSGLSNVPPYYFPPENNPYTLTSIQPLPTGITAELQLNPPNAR
T1 sequence (P23739 1014-1841 limits assumed): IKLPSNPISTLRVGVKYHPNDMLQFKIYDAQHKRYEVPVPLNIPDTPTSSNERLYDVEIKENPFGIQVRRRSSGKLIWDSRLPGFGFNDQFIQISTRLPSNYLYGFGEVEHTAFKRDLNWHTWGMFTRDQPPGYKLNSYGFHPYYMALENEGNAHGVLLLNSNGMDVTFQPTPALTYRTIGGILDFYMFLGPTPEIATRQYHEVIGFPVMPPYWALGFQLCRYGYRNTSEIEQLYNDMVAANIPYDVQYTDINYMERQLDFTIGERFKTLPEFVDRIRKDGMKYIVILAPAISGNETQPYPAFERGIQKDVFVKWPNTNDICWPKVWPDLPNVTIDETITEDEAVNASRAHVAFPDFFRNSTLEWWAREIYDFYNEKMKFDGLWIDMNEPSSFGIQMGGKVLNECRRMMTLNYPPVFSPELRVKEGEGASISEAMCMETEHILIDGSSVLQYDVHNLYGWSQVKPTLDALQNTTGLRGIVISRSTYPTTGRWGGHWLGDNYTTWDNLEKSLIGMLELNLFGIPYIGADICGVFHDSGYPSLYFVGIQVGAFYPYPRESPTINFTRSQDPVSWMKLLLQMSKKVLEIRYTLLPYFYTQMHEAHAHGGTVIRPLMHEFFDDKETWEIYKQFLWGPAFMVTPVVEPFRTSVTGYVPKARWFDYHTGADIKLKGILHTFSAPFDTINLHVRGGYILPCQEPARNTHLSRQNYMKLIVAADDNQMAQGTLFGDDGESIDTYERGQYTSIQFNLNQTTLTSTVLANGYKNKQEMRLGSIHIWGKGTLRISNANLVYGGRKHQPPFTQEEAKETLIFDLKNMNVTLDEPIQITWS

The term IC50 denotes the concentration at which inhibition is half-maximal. A high value points to a need for much substance. Turning to `CO[C@@H](CO)[C@H](O)C[S+]1C[C@@H](O)[C@H](O)[C@H]1CO` (single isomer, unassigned), the IC50 in test [1] was 460 nM; in test [2] it was 390 nM.
Take `CCO[C@@H](CO)[C@H](O)C[S+]1C[C@@H](O)[C@H](O)[C@H]1CO` (single isomer, unassigned): the IC50 worked out at 120 nM in test [1] and 270 nM in test [2].
As for `CCCCCCCCCCCCCO[C@@H](CO)[C@H](O)C[S+]1C[C@@H](O)[C@H](O)[C@H]1CO` (single isomer, unassigned), the IC50 in test [1] was determined as 1300 nM; in test [2], 950 nM.
Take `OC[C@H](OCc1ccccc1)[C@H](O)C[S+]1C[C@@H](O)[C@H](O)[C@H]1CO` (single isomer, unassigned): half-maximal inhibition in test [1] (IC50) was put at 320 nM. This lies in the sub-micromolar range.
As a reminder, the Ki is the equilibrium dissociation constant of an inhibitor or competing ligand from its target. Read a low Ki as tighter binding. For `O=S(=O)([O-])O[C@@H](CO)[C@H](O)C[S@+]1C[C@@H](O)[C@H](O)[C@H]1CO` [SALACINOL], the Ki in test [3] is 1410 nM; in test [4], 957 nM.
